Tests used:
[1] = system: Rattus norvegicus; assay: Tested for distribution of radioactivity of iodine 125 in thyroid of rat after 5 min of intravenous administration; type: ADME, organism-based, Thyroid gland; conditions: in vivo
Procedure, shortened: (§1)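 Fischer 344 rats, four per time point, under ether anaesthesia. Each received ~8.6 μCi of 125I-labelled fatty acid (sp act ~20 mCi/mmol) by lateral tail vein in 0.5 mL 6% bovine serum albumin with 10% final ethanol, filtered before injection. Percent injected dose/g was calculated against injectate standards and reported as mean (range). Thyroid weight was taken as body weight × 7.5 mg/100 g.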

[2] = system: Rattus norvegicus; assay: Tested for distribution of radioactivity iodine 125 in heart of rat after 60 min of intravenous administration; type: ADME, organism-based; conditions: in vivo, 1 h; procedure, shortened: as §1
[3] = system: Rattus norvegicus; assay: Tested for distribution of radioactivity of iodine 125 in thyroid of rat after 60 min of intravenous administration; type: ADME, organism-based, Thyroid gland; conditions: in vivo, 1 h; procedure, shortened: as §1
[4] = system: Rattus norvegicus; assay: Tested for distribution of radioactivity iodine 125 in heart of rat after 30 min of intravenous administration (value in parentheses indicates range); type: ADME, organism-based; conditions: in vivo, 0.5 h; procedure, shortened: as §1
[5] = system: Rattus norvegicus; assay: Tested for distribution of radioactivity of iodine 125 in liver of rat after 2 hr of intravenous administration; type: ADME, organism-based; conditions: in vivo; procedure, shortened: as §1
[6] = system: Rattus norvegicus; assay: Tested for distribution of radioactivity of iodine 125 in kidney of rat after 4 hours of intravenous administration; type: ADME, organism-based; conditions: in vivo; procedure, shortened: as §1
[7] = system: Rattus norvegicus; assay: Tested for distribution of radioactivity of iodine 125 in blood of rat after 2 hour of intravenous administration; type: ADME, organism-based; conditions: in vivo; procedure, shortened: as §1
[8] = system: Rattus norvegicus; assay: Tested for distribution of radioactivity in heart of rat after 2 hours of intravenous administration; type: ADME, organism-based; conditions: in vivo; procedure, shortened: as §1
[9] = system: Rattus norvegicus; assay: Tested for distribution of radioactivity of iodine 125 in thyroid of rat after 4 hr of intravenous administration; type: ADME, organism-based, Thyroid gland; conditions: in vivo; procedure, shortened: as §1
[10] = system: Rattus norvegicus; assay: Tested for distribution of radioactivity of iodine 125 in heart of rat after 5 min of intravenous administration; type: ADME, organism-based; conditions: in vivo; procedure, shortened: as §1
[11] = system: Rattus norvegicus; assay: Tested for distribution of radioactivity of iodine 125 in blood of rat after 30 min of intravenous administration; type: ADME, organism-based; conditions: in vivo, 0.5 h; procedure, shortened: as §1
[12] = system: Rattus norvegicus; assay: Tested for distribution of radioactivity of iodine 125 in liver of rat after 30 min of intravenous administration; type: ADME, organism-based; conditions: in vivo, 0.5 h; procedure, shortened: as §1
[13] = system: Rattus norvegicus; assay: Tested for distribution of radioactivity of iodine 125 in kidney of rat after 5 min of intravenous administration; type: ADME, organism-based; conditions: in vivo; procedure, shortened: as §1
[14] = system: Rattus norvegicus; assay: Tested for distribution of radioactivity of iodine 125 in lungs of rat after 5 min of intravenous administration; type: ADME, organism-based, Lung; conditions: in vivo; procedure, shortened: as §1
[15] = system: Rattus norvegicus; assay: Tested for distribution of radioactivity of iodine 125 in liver of rat after 4 hr of intravenous administration; type: ADME, organism-based; conditions: in vivo; procedure, shortened: as §1
[16] = system: Rattus norvegicus; assay: Tested for distribution of radioactivity of iodine 125 in lungs of rat after 30 min of intravenous administration; type: ADME, organism-based, Lung; conditions: in vivo, 0.5 h; procedure, shortened: as §1
[17] = system: Rattus norvegicus; assay: Tested for distribution of radioactivity of iodine 125 in liver of rat after 60 min of intravenous administration; type: ADME, organism-based; conditions: in vivo, 1 h; procedure, shortened: as §1
[18] = system: Rattus norvegicus; assay: Tested for distribution of radioactivity iodine 125 in heart of rat after 4 hours of intravenous administration; type: ADME, organism-based; conditions: in vivo; procedure, shortened: as §1
[19] = system: Rattus norvegicus; assay: Tested for distribution of radioactivity of iodine 125 in thyroid of rat after 2 hr of intravenous administration; type: ADME, organism-based, Thyroid gland; conditions: in vivo; procedure, shortened: as §1
[20] = system: Rattus norvegicus; assay: Tested for distribution of radioactivity of iodine 125 in blood of rat after 5 min of intravenous administration; type: ADME, organism-based; conditions: in vivo; procedure, shortened: as §1
[21] = system: Rattus norvegicus; assay: Tested for distribution of radioactivity of iodine 125 in blood of rat after 4 hours of intravenous administration; type: ADME, organism-based; conditions: in vivo; procedure, shortened: as §1
[22] = system: Rattus norvegicus; assay: Tested for distribution of radioactivity of iodine 125 in kidney of rat after 2 hours of intravenous administration; type: ADME, organism-based; conditions: in vivo; procedure, shortened: as §1
[23] = system: Rattus norvegicus; assay: Tested for distribution of radioactivity of iodine 125 in lungs of rat after 2 hours of intravenous administration; type: ADME, organism-based, Lung; conditions: in vivo; procedure, shortened: as §1
[24] = system: Rattus norvegicus; assay: Tested for distribution of radioactivity of iodine 125 in thyroid of rat after 30 min of intravenous administration; type: ADME, organism-based, Thyroid gland; conditions: in vivo, 0.5 h; procedure, shortened: as §1
[25] = system: Rattus norvegicus; assay: Tested for distribution of radioactivity of iodine 125 in lungs of rat after 60 min of intravenous administration; type: ADME, organism-based, Lung; conditions: in vivo, 1 h; procedure, shortened: as §1
[26] = system: Rattus norvegicus; assay: Tested for distribution of radioactivity of iodine 125 in blood of rat after 60 min of intravenous administration; type: ADME, organism-based; conditions: in vivo, 1 h; procedure, shortened: as §1
[27] = Tested for distribution of radioactivity of iodine 125 in kidney of rat after 60 min of intravenous administration; type: ADME; conditions: in vivo, 1 h; procedure, shortened: as §1
[28] = system: Rattus norvegicus; assay: Tested for distribution of radioactivity of iodine 125 in kidney of rat after 30 min of intravenous administration; type: ADME, organism-based; conditions: in vivo, 0.5 h; procedure, shortened: as §1
[29] = system: Rattus norvegicus; assay: Tested for distribution of radioactivity of iodine 125 in liver of rat after 5 min of intravenous administration; type: ADME, organism-based; conditions: in vivo; procedure, shortened: as §1

Question: For `O=C(O)CCCCC[Te]CCCCCCCCC/C=C/I`, which Injected dose/g [1] is on record?
Answer: The Injected dose/g was 8.54%.

Question: And the Injected dose/g [2]?
Answer: The Injected dose/g was 2.96%.

Question: And the Injected dose/g [3]?
Answer: The Injected dose/g was 22.2%.

Question: What about the Injected dose/g [4] of the same compound?
Answer: The Injected dose/g was 2.78%.

Question: And the Injected dose/g [5]?
Answer: The Injected dose/g was 4.78%.

Question: And the Injected dose/g [6]?
Answer: The Injected dose/g was 0.77%.

Question: And the Injected dose/g [7]?
Answer: Its Injected dose/g is 0.23%.

Question: And the Injected dose/g [8]?
Answer: The Injected dose/g was 2.86%.

Question: What about the Injected dose/g [9] of the same compound?
Answer: The Injected dose/g was 69.8%.

Question: And the Injected dose/g [10]?
Answer: Its Injected dose/g is 3.47%.

Question: What about the Injected dose/g [11] of the same compound?
Answer: The Injected dose/g was 0.22%.

Question: What about the Injected dose/g [12] of the same compound?
Answer: The Injected dose/g was 5.63%.

Question: And the Injected dose/g [13]?
Answer: The Injected dose/g was 1.05%.

Question: And the Injected dose/g [14]?
Answer: Its Injected dose/g is 1.29%.

Question: What about the Injected dose/g [15] of the same compound?
Answer: Its Injected dose/g is 4.4%.

Question: What about the Injected dose/g [16] of the same compound?
Answer: Its Injected dose/g is 0.96%.

Question: And the Injected dose/g [17]?
Answer: Its Injected dose/g is 5.33%.

Question: And the Injected dose/g [18]?
Answer: The Injected dose/g was 2.37%.

Question: What about the Injected dose/g [19] of the same compound?
Answer: The Injected dose/g was 43.8%.

Question: And the Injected dose/g [20]?
Answer: The Injected dose/g was 0.26%.

Question: And the Injected dose/g [21]?
Answer: The Injected dose/g was 0.27%.

Question: What about the Injected dose/g [22] of the same compound?
Answer: Its Injected dose/g is 0.88%.

Question: And the Injected dose/g [23]?
Answer: Its Injected dose/g is 1%.

Question: And the Injected dose/g [24]?
Answer: Its Injected dose/g is 13.5%.

Question: What about the Injected dose/g [25] of the same compound?
Answer: Its Injected dose/g is 1%.

Question: What about the Injected dose/g [26] of the same compound?
Answer: The Injected dose/g was 0.22%.

Question: What about the Injected dose/g [27] of the same compound?
Answer: The Injected dose/g was 0.95%.

Question: What about the Injected dose/g [28] of the same compound?
Answer: The Injected dose/g was 0.89%.

Question: And the Injected dose/g [29]?
Answer: Its Injected dose/g is 6.18%.

Reference: ChEMBL document CHEMBL1122285, “New myocardial imaging agents: stabilization of radioiodine as a terminal vinyl iodide moiety on tellurium fatty acids” (J Med Chem, 1983)
